Data reported in ChEMBL document CHEMBL4431317, “Allosteric Inhibition of SHP2: Identification of a Potent, Selective, and Orally Efficacious Phosphatase Inhibitor” (J Med Chem, 2016).
Activity calls are given as the source filed them. No cut-off for these calls is given here.

How the values were obtained:
[1] = target: T1, Tyrosine-protein phosphatase non-receptor type 11 (Homo sapiens, UniProt Q06124); assay: Inhibition of human 6his-tagged SHP2 (2 to 593 residues) expressed in Escherichia coli BL21 Star (DE3) cells preincubated with IRS1_pY1172(dPEG8)pY1222 for 30 to 60 mins followed by addition of DiFMUP measured after 30 mins by fluorescence analysis
T1 sequence (Q06124 whole entry): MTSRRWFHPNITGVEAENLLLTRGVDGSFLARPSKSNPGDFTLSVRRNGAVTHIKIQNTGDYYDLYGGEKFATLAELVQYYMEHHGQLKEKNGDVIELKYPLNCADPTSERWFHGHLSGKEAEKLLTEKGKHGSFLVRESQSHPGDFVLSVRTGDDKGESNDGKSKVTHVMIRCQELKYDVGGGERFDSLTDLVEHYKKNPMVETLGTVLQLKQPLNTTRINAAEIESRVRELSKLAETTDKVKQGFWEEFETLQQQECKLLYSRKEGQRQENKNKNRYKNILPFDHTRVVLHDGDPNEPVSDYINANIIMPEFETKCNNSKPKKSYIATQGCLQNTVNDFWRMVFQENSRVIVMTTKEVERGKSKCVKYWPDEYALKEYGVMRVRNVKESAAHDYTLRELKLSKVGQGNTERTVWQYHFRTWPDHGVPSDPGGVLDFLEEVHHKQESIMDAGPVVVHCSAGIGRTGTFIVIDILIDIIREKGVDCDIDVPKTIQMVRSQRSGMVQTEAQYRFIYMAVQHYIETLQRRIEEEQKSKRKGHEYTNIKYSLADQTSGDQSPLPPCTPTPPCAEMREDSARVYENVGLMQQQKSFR

[2] = target: T2, Tyrosine-protein phosphatase non-receptor type 11 (Homo sapiens) (UniProt Q06124); assay: Inhibition of human 6his-tagged SHP2 (1 to 525 residues) expressed in Escherichia coli BL21 Star (DE3) cells assessed as change in melting temperature at 100 uM by SYPRO orange dye based differential scanning fluorometry
T2 sequence (whole entry): T1 sequence (Q06124 whole entry)
Outline: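 Thermal shift with SHP2 1-525 construct at 100 µg/mL, 5× SYPRO Orange, 100 mM Bis-Tris pH 6.5, 100 mM NaCl, 0.25 mM TCEP, 5% DMSO; compound at 100 µM final. Ramp 25–75 °C in 0.5 °C steps, ex 465/em 580 nm. Tm as transition midpoint by semi-parametric fit; ΔTm against mean of 32 DMSO-only apo controls per plate.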

[3] = target: T1, Tyrosine-protein phosphatase non-receptor type 11; assay: Inhibition of human SHP2 PTP domain (237 to 529 residues) by fluorescence analysis
[4] = Drug uptake in plasma of immunocompromised nude mouse xenografted with human KYSE520 cells administered qd via oral gavage; type: ADME; conditions: in the assay text read “administered as a single dose via” for “administered qd via”
Outline: (§1)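 Female nude mice bearing subcutaneous KYSE-520 xenografts (3 x 10^6 cells in 50% matrigel/HBSS) received a single oral gavage dose of vehicle or compound (30 or 100 mg/kg) once tumors reached roughly 500 mm3. Euthanized at set time points; plasma harvested for drug levels and xenograft fragments for p-ERK.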

[5] = Solubility of the compound at pH 6.8; type: physicochemical; conditions: buffer
[6] = Apparent permeability across apical to basolateral side in human Caco2 cells; type: ADME, cell-based; conditions: Caco-2
[7] = AUC in C57BL/6 mouse at 5 mg/kg, po by LC-MS/MS analysis; type: ADME, organism-based; conditions: in vivo
Outline: (§2)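 Male C57BL/6 mice dosed orally at 5 mg/kg. Whole blood taken by tail transection at 0.25, 0.5, 1, 2, 4 and 7 h into EDTA. Plasma stored at -20 °C, precipitated with acetonitrile containing internal standard. PK parameters from noncompartmental analysis; AUClast by linear trapezoidal rule. %F = (AUCinf,po/AUCinf,iv)×(Dose iv/Dose po), with IV reference at 1 mg/kg via tail vein. Results given as mean.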

[8] = Oral bioavailability in C57BL/6 mouse at 5 mg/kg by LC-MS/MS analysis; type: ADME, organism-based; conditions: in vivo; outline: as §2
[9] = test system: Mus musculus; assay: In vivo inhibition of ERK phosphorylation in human KYSE520 cells xenografted in immunocompromised nude mouse at 30 and 100 mg/kg administered qd through oral gavage; type: functional, organism-based; conditions: in the assay text read “administered as a single dose through” for “administered qd through”; outline: as §1
[10] = test system: KYSE-520 cell line; assay: Antitumor activity against human KYSE520 cells xenografted in immunocompromised nude mouse assessed as tumor growth inhibition at 10 mg/kg administered qd through oral gavage relative to vehicle control; type: functional
Outline: (§3)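 Female nude mice inoculated subcutaneously with 3 x 10^6 parental KYSE-520 cells in 50% phenol red-free matrigel in HBSS. Tumors calipered twice weekly in two dimensions. At roughly 200 mm3, mice randomized to vehicle, test compound (10, 30 or 100 mg/kg qd) or erlotinib (80 mg/kg qd), all by oral gavage. Growth compared with vehicle group.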

[11] = test system: KYSE-520 cell line; assay: Antitumor activity against human KYSE520 cells xenografted in immunocompromised nude mouse assessed as tumor growth inhibition at 30 mg/kg administered qd through oral gavage relative to vehicle control; type: functional; outline: as §3
[12] = test system: KYSE-520 cell line; assay: Antitumor activity against human KYSE520 cells xenografted in immunocompromised nude mouse assessed as tumor growth at 100 mg/kg administered qd through oral gavage relative to vehicle control; type: functional; outline: as §3
[13] = test system: KYSE-520 cell line; assay: Antitumor activity against human KYSE520 cells xenografted in immunocompromised nude mouse assessed as tumor stasis at 80 mg/kg administered qd through oral gavage relative to vehicle control; type: functional, organism-based; outline: as §3

Q: Which IC50 [1] does the source give for `Cc1cccc(-c2cnc(N3C[C@@H](C)N[C@@H](C)C3)nc2N)c1C` here?
A: Its IC50 is greater than 100 µM.

Q: For `C[C@@H]1CN(c2ncc(-c3cccc(Cl)c3)c(N)n2)C[C@H](C)N1`, which IC50 [1] is on record?
A: Its IC50 is 99 µM.

Q: For `C[C@@H]1CN(c2ncc(-c3ccc(Cl)c(Cl)c3)c(N)n2)C[C@H](C)N1`, which IC50 [1] is on record?
A: The IC50 was 54 µM.

Q: What does the source list for `C[C@@H]1CN(c2ncc(-c3cccc(Cl)c3Cl)c(N)n2)C[C@H](C)N1`?
A: ΔTm [2]: 3 to 3.02 °C; IC50 [3]: > 100 µM

Q: With `CC1(N)CCN(c2cnc(-c3cccc(Cl)c3Cl)c(N)n2)CC1` as the compound, how does the Drug uptake [4] read?
A: The Drug uptake was “Dose-dependent effect”.

Q: And the solubility [5]?
A: The solubility was greater than 500 µM.

Q: What about the Papp A→B [6] of the same compound?
A: Its Papp A→B is 13.2 ×10⁻⁶ cm/s.

Q: What about the AUC [7] of the same compound?
A: The AUC was 565 µM·h.

Q: What about the bioavailability [8] of the same compound?
A: The bioavailability was 46%.

Q: And the inhibition [9]?
A: Its inhibition is “Active”.

Q: And the TGI [10]?
A: Its TGI is 19%.

Q: What about the TGI [11] of the same compound?
A: The TGI was 61%.

Q: What about the T/C [12] of the same compound?
A: The T/C was 3%.

Q: With `CNc1nc(N2CCC(C)(N)CC2)cnc1-c1cccc(Cl)c1Cl` as the compound, how does the IC50 [1] read?
A: The IC50 was 22 µM.

Q: With `C#Cc1cccc(Nc2ncnc3cc(OCCOC)c(OCCOC)cc23)c1` as the compound, how does the Activity [13] read?
A: The Activity was “Active”.

Q: With `Nc1nc(N2CCC(N)CC2)ncc1-c1cccc(Cl)c1Cl` as the compound, how does the IC50 [1] read?
A: Its IC50 is 1.3 µM.

Q: For `CN(C)C1CCN(c2ncc(-c3cccc(Cl)c3Cl)c(N)n2)CC1`, which IC50 [1] is on record?
A: Its IC50 is 6.5 µM.
